Laboratory results from ChEMBL document CHEMBL2203015, “Synthesis and biological evaluation of 5-aryloxypyrazole derivatives bearing a rhodanine-3-aromatic acid as potential antimicrobial agents” (Bioorg Med Chem Lett, 2012).
In brackets after ≈: the same amount, converted by molar mass. Activity calls are given as the source filed them. The rule behind the calls is not given here.

Legend:
Staphylococcus aureus [1] = assay: Potency index, ratio of MIC for norfloxacin to MIC for compound against multidrug-resistant Staphylococcus aureus CCARM 3167 incubated for 24 hrs serial dilution method; format: functional
Staphylococcus aureus [2] = assay: Potency index, ratio of MIC for oxacillin to MIC for compound against multidrug-resistant Staphylococcus aureus CCARM 3506 incubated for 24 hrs serial dilution method; format: functional
Staphylococcus aureus [3] = assay: Antibacterial activity against multidrug-resistant Staphylococcus aureus CCARM 3506 incubated for 24 hrs serial dilution method; format: functional; conditions: CCARM 3506, 24 h
Staphylococcus aureus [4] = assay: Potency index, ratio of MIC for norfloxacin to MIC for compound against quinolone-resistant Staphylococcus aureus CCARM 3519 incubated for 24 hrs serial dilution method; format: functional
Staphylococcus aureus [5] = assay: Antibacterial activity against Staphylococcus aureus KCTC 503 incubated for 24 hrs serial dilution method; format: functional; conditions: KCTC 503, 24 h
Staphylococcus aureus [6] = assay: Potency index, ratio of MIC for oxacillin to MIC for compound against quinolone-resistant Staphylococcus aureus CCARM 3519 incubated for 24 hrs serial dilution method; format: functional
Staphylococcus aureus [7] = assay: Potency index, ratio of MIC for norfloxacin to MIC for compound against multidrug-resistant Staphylococcus aureus CCARM 3506 incubated for 24 hrs serial dilution method; format: functional
Staphylococcus aureus [8] = assay: Antibacterial activity against Staphylococcus aureus KCTC 209 incubated for 24 hrs serial dilution method; format: functional; conditions: KCTC 209, 24 h
Staphylococcus aureus [9] = assay: Antibacterial activity against quinolone-resistant Staphylococcus aureus CCARM 3519 incubated for 24 hrs serial dilution method; format: functional; conditions: CCARM 3519, 24 h
Staphylococcus aureus [10] = assay: Antibacterial activity against quinolone-resistant Staphylococcus aureus CCARM 3505 incubated for 24 hrs serial dilution method; format: functional; conditions: CCARM 3505, 24 h
HeLa [11] = assay: Toxicity against human HeLa cells at 2 ug/ml incubated for 48 hrs by MTT assay; format: cell-based
How it was run: (§1)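 HeLa cells kept in DMEM with 10% FBS and penicillin-streptomycin (100 U/mL) at 37 °C, 5% CO₂, split with 0.25% trypsin at 80–90% confluence. After 3 passages, about 1 × 10⁴ cells per well were seeded and left overnight to attach. Compound exposure 48 h. MTT (5 mg/mL in PBS) added for 4 h, formazan dissolved in DMSO, OD read at 570 nm.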

Staphylococcus aureus [12] = assay: Potency index, ratio of MIC for oxacillin to MIC for compound against quinolone-resistant Staphylococcus aureus CCARM 3505 incubated for 24 hrs serial dilution method; format: functional
HeLa [13] = assay: Toxicity against human HeLa cells at 1 ug/ml incubated for 48 hrs by MTT assay; format: cell-based; how it was run: as §1
Staphylococcus aureus [14] = assay: Antibacterial activity against multidrug-resistant Staphylococcus aureus CCARM 3167 incubated for 24 hrs serial dilution method; format: functional; conditions: CCARM 3167, 24 h
Staphylococcus aureus [15] = assay: Potency index, ratio of MIC for norfloxacin to MIC for compound against quinolone-resistant Staphylococcus aureus CCARM 3505 incubated for 24 hrs serial dilution method; format: functional
Staphylococcus aureus [16] = assay: Potency index, ratio of MIC for oxacillin to MIC for compound against multidrug-resistant Staphylococcus aureus CCARM 3167 incubated for 24 hrs serial dilution method; format: functional
Staphylococcus aureus [17] = assay: Antibacterial activity against Staphylococcus aureus RN 4220 incubated for 24 hrs serial dilution method; format: functional; conditions: RN 4220, 24 h
[18] = Toxicity against human HeLa cells incubated for 48 hrs by MTT assay; format: cell-based; how it was run: as §1
Escherichia coli [19] = assay: Antibacterial activity against Escherichia coli 1356 incubated for 24 hrs serial dilution method; format: functional; conditions: Escherichia coli, 1356, 24 h
Staphylococcus aureus [20] = assay: Antibacterial activity against Staphylococcus aureus KCTC 503 at 64 ug/ml incubated for 24 hrs serial dilution method; format: functional, organism-based
Staphylococcus aureus [21] = assay: Antibacterial activity against quinolone-resistant Staphylococcus aureus CCARM 3519 at 64 ug/ml incubated for 24 hrs serial dilution method; format: functional, organism-based
Staphylococcus aureus [22] = assay: Antibacterial activity against Staphylococcus aureus RN 4220 at 64 ug/ml incubated for 24 hrs serial dilution method; format: functional, organism-based
Staphylococcus aureus [23] = assay: Antibacterial activity against Staphylococcus aureus KCTC 209 at 64 ug/ml incubated for 24 hrs serial dilution method; format: functional, organism-based
Staphylococcus aureus [24] = assay: Antibacterial activity against quinolone-resistant Staphylococcus aureus CCARM 3505 at 64 ug/ml incubated for 24 hrs serial dilution method; format: functional, organism-based
Staphylococcus aureus [25] = assay: Antibacterial activity against multidrug-resistant Staphylococcus aureus CCARM 3506 at 64 ug/ml incubated for 24 hrs serial dilution method; format: functional, organism-based
Escherichia coli [26] = assay: Antibacterial activity against Escherichia coli 1356 at 64 ug/ml incubated for 24 hrs serial dilution method; format: functional, organism-based
Staphylococcus aureus [27] = assay: Antibacterial activity against multidrug-resistant Staphylococcus aureus CCARM 3167 at 64 ug/ml incubated for 24 hrs serial dilution method; format: functional, organism-based

| SMILES | Activity (Staphylococcus aureus [20]) | Activity (Staphylococcus aureus [21]) | Activity (Staphylococcus aureus [22]) | Activity (Staphylococcus aureus [23]) | Activity (Staphylococcus aureus [24]) | Activity (Staphylococcus aureus [25]) | Activity (Escherichia coli [26]) | Activity (Staphylococcus aureus [27]) | also measured |
| --- | --- | --- | --- | --- | --- | --- | --- | --- | --- |
| Cc1nn(-c2ccccc2)c(Oc2ccc(Cl)cc2Cl)c1/C=C1\SC(=S)N([C@@H](Cc2c[nH]c3ccccc23)C(=O)O)C1=O | – | – | – | – | – | – | – | – | Ratio (Staphylococcus aureus [1]): 4; Ratio (Staphylococcus aureus [2]): 64; MIC (Staphylococcus aureus [3]): 1 µg/mL (≈ 1.54 µM); Ratio (Staphylococcus aureus [4]): 4; MIC (Staphylococcus aureus [5]): > 64 µg/mL; Ratio (Staphylococcus aureus [6]): 64; Ratio (Staphylococcus aureus [7]): 4; MIC (Staphylococcus aureus [8]): > 64 µg/mL; MIC (Staphylococcus aureus [9]): 1 µg/mL (≈ 1.54 µM); MIC (Staphylococcus aureus [10]): 1 µg/mL (≈ 1.54 µM); Activity (HeLa [11]): Non-toxic; Ratio (Staphylococcus aureus [12]): 64; Activity (HeLa [13]): Non-toxic; MIC (Staphylococcus aureus [14]): 1 µg/mL (≈ 1.54 µM); Ratio (Staphylococcus aureus [15]): 4; Ratio (Staphylococcus aureus [16]): 64; MIC (Staphylococcus aureus [17]): 2 µg/mL (≈ 3.08 µM); IC50 at 48 h ([18]; read-out: IC50): 5.76 µg/mL (≈ 8.87 µM); MIC (Escherichia coli [19]): > 64 µg/mL |
| Cc1nn(-c2ccccc2)c(Oc2ccccc2Cl)c1C=O | inactive | inactive | inactive | inactive | inactive | inactive | inactive | inactive | – |
| Cc1nn(-c2ccccc2)c(Oc2c(Cl)cccc2Cl)c1C=O | inactive | inactive | inactive | inactive | inactive | inactive | inactive | inactive | – |
| Cc1nn(-c2ccccc2)c(Oc2ccc(Cl)cc2)c1C=O | inactive | inactive | inactive | inactive | inactive | inactive | inactive | inactive | – |
| Cc1nn(-c2ccccc2)c(Oc2ccc(Br)cc2)c1/C=C1\SC(=S)N([C@@H](Cc2c[nH]c3ccccc23)C(=O)O)C1=O | – | – | – | – | – | – | – | – | Ratio (Staphylococcus aureus [1]): 4; Ratio (Staphylococcus aureus [2]): 64; MIC (Staphylococcus aureus [3]): 1 µg/mL (≈ 1.52 µM); Ratio (Staphylococcus aureus [4]): 4; MIC (Staphylococcus aureus [5]): > 64 µg/mL; Ratio (Staphylococcus aureus [6]): 64; Ratio (Staphylococcus aureus [7]): 4; MIC (Staphylococcus aureus [8]): > 64 µg/mL; MIC (Staphylococcus aureus [9]): 1 µg/mL (≈ 1.52 µM); MIC (Staphylococcus aureus [10]): 1 µg/mL (≈ 1.52 µM); Ratio (Staphylococcus aureus [12]): 64; MIC (Staphylococcus aureus [14]): 1 µg/mL (≈ 1.52 µM); Ratio (Staphylococcus aureus [15]): 4; Ratio (Staphylococcus aureus [16]): 64; MIC (Staphylococcus aureus [17]): 2 µg/mL (≈ 3.03 µM); MIC (Escherichia coli [19]): > 64 µg/mL |
| Cc1cccc(Oc2c(C=O)c(C)nn2-c2ccccc2)c1 | inactive | inactive | inactive | inactive | inactive | inactive | inactive | inactive | – |
| Cc1nn(-c2ccccc2)c(Oc2ccc(Cl)cc2Cl)c1/C=C1\SC(=S)N([C@@H](Cc2ccccc2)C(=O)O)C1=O | – | – | – | – | – | – | – | – | Ratio (Staphylococcus aureus [1]): 8; Ratio (Staphylococcus aureus [2]): 32; MIC (Staphylococcus aureus [3]): 1 µg/mL (≈ 1.64 µM); Ratio (Staphylococcus aureus [4]): 8; MIC (Staphylococcus aureus [5]): > 64 µg/mL; Ratio (Staphylococcus aureus [6]): 32; Ratio (Staphylococcus aureus [7]): 8; MIC (Staphylococcus aureus [8]): > 64 µg/mL; MIC (Staphylococcus aureus [9]): 2 µg/mL (≈ 3.28 µM); MIC (Staphylococcus aureus [10]): 2 µg/mL (≈ 3.28 µM); Activity (HeLa [11]): Non-toxic; Ratio (Staphylococcus aureus [12]): 32; Activity (HeLa [13]): Non-toxic; MIC (Staphylococcus aureus [14]): 1 µg/mL (≈ 1.64 µM); Ratio (Staphylococcus aureus [15]): 8; Ratio (Staphylococcus aureus [16]): 32; MIC (Staphylococcus aureus [17]): 2 µg/mL (≈ 3.28 µM); IC50 at 48 h [18]: 3.54 µg/mL (≈ 5.8 µM); MIC (Escherichia coli [19]): > 64 µg/mL |
| Cc1nn(-c2ccccc2)c(Oc2ccc(Cl)cc2Cl)c1C=O | inactive | inactive | inactive | inactive | inactive | inactive | inactive | inactive | – |
| Cc1ccc(Oc2c(/C=C3\SC(=S)N([C@@H](Cc4c[nH]c5ccccc45)C(=O)O)C3=O)c(C)nn2-c2ccccc2)c(C)c1 | – | – | – | – | – | – | – | – | Ratio (Staphylococcus aureus [1]): 4; Ratio (Staphylococcus aureus [2]): 64; MIC (Staphylococcus aureus [3]): 1 µg/mL (≈ 1.64 µM); Ratio (Staphylococcus aureus [4]): 4; MIC (Staphylococcus aureus [5]): > 64 µg/mL; Ratio (Staphylococcus aureus [6]): 64; Ratio (Staphylococcus aureus [7]): 4; MIC (Staphylococcus aureus [8]): > 64 µg/mL; MIC (Staphylococcus aureus [9]): 1 µg/mL (≈ 1.64 µM); MIC (Staphylococcus aureus [10]): 1 µg/mL (≈ 1.64 µM); Ratio (Staphylococcus aureus [12]): 64; MIC (Staphylococcus aureus [14]): 1 µg/mL (≈ 1.64 µM); Ratio (Staphylococcus aureus [15]): 4; Ratio (Staphylococcus aureus [16]): 64; MIC (Staphylococcus aureus [17]): 2 µg/mL (≈ 3.29 µM); MIC (Escherichia coli [19]): > 64 µg/mL |
| Cc1nn(-c2ccccc2)c(Oc2cccc(Cl)c2)c1C=O | inactive | inactive | inactive | inactive | inactive | inactive | inactive | inactive | – |
| Cc1ccccc1Oc1c(C=O)c(C)nn1-c1ccccc1 | inactive | inactive | inactive | inactive | inactive | inactive | inactive | inactive | – |
| COc1ccc(Oc2c(C=O)c(C)nn2-c2ccccc2)cc1 | inactive | inactive | inactive | inactive | inactive | inactive | inactive | inactive | – |
| COc1ccccc1Oc1c(C=O)c(C)nn1-c1ccccc1 | inactive | inactive | inactive | inactive | inactive | inactive | inactive | inactive | – |
| Cc1nn(-c2ccccc2)c(Oc2cccc(C(F)(F)F)c2)c1C=O | inactive | inactive | inactive | inactive | inactive | inactive | inactive | inactive | – |
| Cc1nn(-c2ccccc2)c(Oc2ccc(F)cc2)c1C=O | inactive | inactive | inactive | inactive | inactive | inactive | inactive | inactive | – |
| Cc1ccc(Oc2c(C=O)c(C)nn2-c2ccccc2)c(C)c1 | inactive | inactive | inactive | inactive | inactive | inactive | inactive | inactive | – |
| Cc1nn(-c2ccccc2)c(Oc2ccc(Br)cc2)c1C=O | inactive | inactive | inactive | inactive | inactive | inactive | inactive | inactive | – |
